Blank lines part the entries; values can stand above or below the compound they belong to. Calls of active or inactive are those of the source. The rule behind the calls is not given here.
How the values were obtained:
A549 [1] = experiment: Cytotoxicity against human A549 cells assessed as reduction in cell proliferation incubated for 72 hrs by MTT assay; type: toxicity, cell-based; details: a549, 72 h
Summary of the method: (§1)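 Cells were seeded at 2500 per well in DMEM/F12 and left 24 h at 37 °C in 5% CO2 before treatment. Compounds came from DMSO stocks and were given at final 100–0.045 μM, eight dilutions, in triplicate, for 72 h. MTT (up to 0.5 mg/mL) was then added for 1.5 h and formazan dissolved in DMSO was read at 565 nm. Signal was normalized to untreated cells and IC50 calculated.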

MCF7 [2] = experiment: Induction of mitotic arrest in human MCF7 cells assessed as increase in mitotic index at > 50 uM measured for 12 hrs by phase contrast microscopic analysis; type: functional, cell-based
A549 [3] = experiment: Induction of cell cycle arrest in human A549 cells assessed as accumulation of cells at G2/M phase at 66 uM incubated for 24 hrs by PI staining based flow cytometric analysis; type: functional
Summary of the method: (§2)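 A549 cells were grown 48 h, then given compound or DMSO for 24 h, with nocodazole as control. Cells were fixed in 70% ice-cold ethanol overnight and stained with 30 μg/mL propidium iodide. DNA content was read by flow cytometry, with linear gates for G0/G1, S and G2/M. Mean ± s.d. of 2–3 independent experiments; G2/M versus DMSO tested by Dunnett's test.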

MCF7 [4] = experiment: Induction of mitotic arrest in human MCF7 cells assessed as increase in mitotic index at > 200 uM measured for 12 hrs by phase contrast microscopic analysis; type: functional, cell-based
Tubulin (Homo sapiens) [5] = biological target: T1, Tubulin (Homo sapiens) (UniProt P68371+Q9H4B7+P0DPH7+P68366+Q13509+Q71U36+P04350+Q3ZCM7+P07437+P68363+Q9BQE3+Q6PEY2+Q13885+Q9BVA1+Q9BUF5); experiment: Destabilization of microtubule network (unknown origin) assessed as decrease in catastrophes frequency measured for 30 min by differential interference contrast microscopic analysis
Tubulin (Homo sapiens) [6] = biological target: T1, Tubulin (Homo sapiens); experiment: Destabilization of microtubule network (unknown origin) assessed as reduction in microtubule growth rate measured for 30 min by differential interference contrast microscopic analysis
A549 [7] = experiment: Induction of mitotic arrest in human A549 cells assessed as increase in mitotic index at > 200 uM measured for 12 hrs by phase contrast microscopic analysis; type: functional, cell-based
HeLa [8] = experiment: Induction of mitotic arrest in human HeLa cells assessed as increase in mitotic index at > 200 uM measured for 12 hrs by phase contrast microscopic analysis; type: functional, cell-based
HeLa [9] = experiment: Induction of mitotic arrest in human HeLa cells assessed as increase in mitotic index at > 50 uM measured for 12 hrs by phase contrast microscopic analysis; type: functional, cell-based
A549 [10] = experiment: Induction of mitotic arrest in human A549 cells assessed as increase in mitotic index at > 50 uM measured for 12 hrs by phase contrast microscopic analysis; type: functional, cell-based
A549 [11] = experiment: Induction of cell cycle arrest in human A549 cells assessed as accumulation of cells at G2/M phase at > 22 uM incubated for 24 hrs by PI staining based flow cytometric analysis; type: functional; summary of the method: as §2
A549 [12] = experiment: Induction of cell cycle arrest in human A549 cells assessed as accumulation of cells at G2/M phase incubated for 24 hrs by PI staining based flow cytometry analysis; type: functional; details: for IC50: A549, 24 h; summary of the method: as §2
A549 [13] = experiment: Induction of cell cycle arrest in human A549 cells assessed as accumulation of cells at G0/G1 phase incubated for 24 hrs by PI staining based flow cytometry analysis; type: functional; details: dose <= 64.0 µM; summary of the method: as §2
A549 [14] = experiment: Induction of cell cycle arrest in human A549 cells assessed as accumulation of cells at S phase incubated for 24 hrs by PI staining based flow cytometry analysis; type: functional; details: dose <= 64.0 µM; summary of the method: as §2
Tubulin (Bos taurus) [15] = experiment: Displacement of CPZ from tubulin (bovine brain) assessed as decrease in fluorescence intensity incubated for 1 hr by fluorescence based analysis; details: dose 100.0 µM
[16] = Cytotoxicity against HEK293T cells assessed as reduction in cell proliferation incubated for 72 hrs by MTT assay; type: toxicity, cell-based, HEK293; details: human; summary of the method: as §1
Tubulin (Bos taurus) [17] = experiment: Destabilization of microtubule network of purified bovine brain tubulin in vitro assessed as decrease in microtubule growth rate at 25 uM measured for 30 min by differential interference contrast microscopic analysis relative to control; parameters: scale not given: the % may be the effect or the level left
Tubulin (Bos taurus) [18] = experiment: Destabilization of microtubule network of purified bovine brain tubulin in vitro assessed as decrease in catastrophes frequency at 25 uM measured for 30 min by differential interference contrast microscopic analysis
A549 [19] = experiment: Induction of cell cycle arrest in human A549 cells assessed as accumulation of cells at G2/M phase at 116 uM incubated for 24 hrs by PI staining based flow cytometric analysis; type: functional; summary of the method: as §2
A549 [20] = experiment: Induction of cell cycle arrest in human A549 cells assessed as accumulation of cells at G2/M phase at 200 uM incubated for 24 hrs by PI staining based flow cytometric analysis; type: functional; summary of the method: as §2
Tubulin (Homo sapiens) [21] = biological target: T1, Tubulin (Homo sapiens); experiment: Destabilization of microtubule network (unknown origin) assessed as effect on microtubule growth rate measured for 30 min by differential interference contrast microscopic analysis
A549 [22] = experiment: Induction of cell cycle arrest in human A549 cells assessed as accumulation of cells at G2/M phase up to 200 uM incubated for 24 hrs by PI staining based flow cytometric analysis; type: functional; summary of the method: as §2

- Activity (Tubulin (Homo sapiens) [5]): Active
- Activity (Tubulin (Homo sapiens) [6]): Active
- IC50 (A549 [12]): 22 µM
Structure (SMILES): O=C1CC[C@@H]2C[C@H](c3ccccc3)c3ccccc3N12 (racemic)
- Activity (A549 [1]): Toxic
- Activity (MCF7 [2]): Active
- Activity (A549 [3]): Active
- Activity (MCF7 [4]): Active
- Activity (A549 [7]): Active
- Activity (HeLa [8]): Active
- Activity (HeLa [9]): Active
- Activity (A549 [10]): Active
- Activity (A549 [11]): Active

- Activity (Tubulin (Bos taurus) [15]): Active
- Activity (Tubulin (Bos taurus) [17]): > 50%
- Activity (Tubulin (Bos taurus) [18]): Active
- IC50 (A549 [12]): 5.9 µM
Structure (SMILES): O=C1CC[C@@H]2C[C@H](c3cccc(O)c3)c3ccccc3N12 (racemic)
- Activity (A549 [13]): Dose-dependent-effect
- Activity (A549 [14]): Dose-dependent-effect
- IC50 at 72 h [16]: 4.1 µM
- Activity (A549 [12]; dose <= 64.0 µM): Dose-dependent-effect

- Activity (Tubulin (Homo sapiens) [5]): Active
- Activity (Tubulin (Homo sapiens) [6]): Active
- IC50 (A549 [12]): 82 µM
Structure (SMILES): O=C1CCC(/C=C/c2ccccc2)N1c1ccccc1 (racemic)
- Activity (A549 [1]): Toxic
- Activity (MCF7 [4]): Active
- Activity (A549 [19]): Active
- Activity (A549 [20]): Active
- Activity (A549 [7]): Active
- Activity (HeLa [8]): Active

- Activity (Tubulin (Homo sapiens) [21]): No effect
Structure (SMILES): CC(C)(C)c1ccc(N2C(=O)CCC2/C=C/c2ccccc2)cc1 (racemic)

- Activity (Tubulin (Homo sapiens) [5]): inactive
- Activity (Tubulin (Homo sapiens) [21]): No effect
Structure (SMILES): COc1cc(N2C(=O)CCC2c2ccc(Br)cc2)cc(OC)c1OC (racemic)

- Activity (Tubulin (Homo sapiens) [5]): inactive
- Activity (Tubulin (Homo sapiens) [21]): No effect
Structure (SMILES): COc1ccc(C2CCC(=O)N2c2cc(OC)c(OC)c(OC)c2)cc1OC (racemic)

- Activity (Tubulin (Homo sapiens) [21]): No effect
Structure (SMILES): COc1ccc(C2CCC(=O)N2c2cccc3[nH]ccc23)cc1OC (racemic)

- Activity (Tubulin (Homo sapiens) [21]): Active
Structure (SMILES): COc1ccc(N2C(=O)CCC2/C=C/c2ccc(C)cc2)cc1OC (racemic)
- Activity (A549 [22]): inactive

- Activity (Tubulin (Homo sapiens) [21]): Active
Structure (SMILES): COc1ccc(N2C(=O)CCC2c2ccc(OC)c(OC)c2)cc1 (racemic)

- Activity (Tubulin (Homo sapiens) [21]): Active
Structure (SMILES): Cc1ccc(/C=C/C2CCC(=O)N2c2ccccc2)cc1 (racemic)
- Activity (A549 [22]): inactive

- Activity (Tubulin (Homo sapiens) [21]): Active
Structure (SMILES): Cc1ccc([C@H]2C[C@H]3CCC(=O)N3c3ccccc32)cc1 (racemic)
- Activity (A549 [3]): inactive

- Activity (Tubulin (Homo sapiens) [21]): No effect
Structure (SMILES): Cc1ccccc1C1CCC(=O)N1c1ccc([N+](=O)[O-])cc1 (racemic)

- Activity (Tubulin (Homo sapiens) [21]): No effect
Structure (SMILES): O=C1CCC(c2c3ccccc3cc3ccccc23)N1c1ccc(C(F)(F)F)cc1 (racemic)

Reference: ChEMBL document CHEMBL6177917, “Synthesis and evaluation of tetrahydropyrrolo[1,2-a]quinolin-1(2H)-ones as new tubulin polymerization inhibitors” (RSC Med Chem, 2025)
